The target in series [1] is T1, Nuclear factor erythroid 2-related factor 2 (Rattus norvegicus) (UniProt O54968).
T1 sequence (whole entry): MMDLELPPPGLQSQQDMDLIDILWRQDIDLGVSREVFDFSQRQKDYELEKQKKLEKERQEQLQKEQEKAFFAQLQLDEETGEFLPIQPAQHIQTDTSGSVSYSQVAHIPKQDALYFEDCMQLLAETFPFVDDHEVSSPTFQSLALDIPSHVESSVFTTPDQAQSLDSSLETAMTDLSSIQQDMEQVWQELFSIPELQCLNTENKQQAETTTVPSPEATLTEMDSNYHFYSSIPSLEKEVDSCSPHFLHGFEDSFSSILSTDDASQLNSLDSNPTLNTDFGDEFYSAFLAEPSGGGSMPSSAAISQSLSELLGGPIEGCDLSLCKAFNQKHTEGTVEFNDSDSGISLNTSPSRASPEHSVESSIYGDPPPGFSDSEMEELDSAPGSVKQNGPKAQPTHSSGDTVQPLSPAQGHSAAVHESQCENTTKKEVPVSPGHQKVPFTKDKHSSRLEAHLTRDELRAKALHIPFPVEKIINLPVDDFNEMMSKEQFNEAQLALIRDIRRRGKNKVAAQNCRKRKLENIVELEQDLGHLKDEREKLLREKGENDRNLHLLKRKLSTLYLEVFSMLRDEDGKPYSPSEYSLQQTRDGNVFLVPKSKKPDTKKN
Description: Induction of MPP+ induced Nrf2 nuclear translocation in rat PC12 cells at 100 nM incubated for 24 hrs by Western blot analysis. The settings on record: PC-12, filed as activator. It counts as cell-based. In short, it runs like this: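 PC12 cells were incubated 24 h with MPP+ (25 μM) with or without compound (100 nM). Nuclear extracts (30 μg) were run on 10% SDS-PAGE and immunoblotted for Nrf2, with histone H3 as nuclear marker and ECL detection.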
(In general: In western blotting, separated proteins are transferred to a membrane and probed.)

The nature of series [2]: Stability of the compound in stimulated intestinal fluid at 40 mg/ml pancreatin by measuring observed rate constant measured upto 180 mins by HPLC analysis. It counts as ADME. Conditions: simulated gi fluid, 3 h. In short, it runs like this: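 USP simulated intestinal fluid containing pancreatin, in a 37 °C shaking water bath. Samples at 0, 60, 120 and 180 min were quenched with ice-cold acetonitrile containing 0.5% formic acid, centrifuged at 4 °C for 10 min, filtered and analyzed by HPLC. Means of three experiments ± SD.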

Calls of active or inactive are those of the source. No cut-off for these calls is given here.

Turning to `C#CCSC[C@H]1NC(=O)[C@H](Cc2ccc(OC(C)=O)c(OC(C)=O)c2)NC1=O`, the outcome in series [1] was Active. In series [2], the Kobs is 0.27 h⁻¹.

Values taken from ChEMBL document CHEMBL5352422, “Development of l-Dopa-containing diketopiperazines as blood-brain barrier shuttle” (Eur J Med Chem, 2022).
